Consider 26 compounds from ChEMBL document CHEMBL1122024, “Quantitative structure-inhibitory activity relationships of phenols and fatty acids for Bacillus subtilis spore germination” (J Med Chem, 1982).

In series [1] the test system is Bacillus subtilis. Put plainly: Inhibitory activity on germination of Bacillus subtilis PCI219 spores was determined at 2 x 10E-4 M. Type of series: functional. The method in brief:
(§1)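 Unheated B. subtilis PCI219 spores (about 2.2×10^8 cells per mL) were incubated with the test compound in 0.1 mM L-alanine germinant and 0.05 M phosphate buffer, pH 7.2, at 37 °C. Germination was followed as the decrease in absorbance at 650 nm. The rate was taken as the slope of the steepest linear portion and compared with an inhibitor-free control.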

Series [2] has as its system Bacillus subtilis. Type of series: functional.
Series [3] has as its system Bacillus subtilis. Put plainly: microbe, parasite or virus in culture. It counts as functional, organism-based. The conditions noted are these: read-out: I50.
The nature of series [4]: physchem. The conditions noted are these: octanol/water.
Series [5] can be described thus: physchem. As to conditions: octanol/water, pH 7.2.
Series [6] can be described thus: physchem.
In series [7] the test system is Bacillus subtilis. Put plainly: Inhibitory activity on germination of Bacillus subtilis PCI219 spores was determined; No inhibition at 5*10e-2 M. It counts as functional, organism-based. The method in brief: as §1

Compound `CCCCC/C=C\C/C=C\CCCCCCCC(=O)O` [LINOLEIC ACID] displayed an inhibition at 200 µM in series [1] of 34.6%.

`CC/C=C\C/C=C\C/C=C\CCCCCCCC(=O)O` [LINOLENIC ACID] yielded an inhibition at 200 µM in series [1] of 32%.

On to `Cc1cccc(O)c1` [METACRESOL], for which the Log 1/I50 in series [2] was 2.7 1/M. The IC50 in series [3] was determined as 2010 µM. Further, the logP in series [4] came to 1.97. In addition, in series [5], the logD stood at 1.97. Also, in series [6], the pKa amounted to 10.1.

On to `COC(=O)c1ccccc1O` [METHYL SALICYLATE], for which the “Log 1/I50” value in series [2] is listed as 3 1/M. Besides, the IC50 in series [3] stood at 1030 µM. This compound showed a log partition coefficient (logP) in series [4] of 2.46. Also, the logD in series [5] came to 2.46. In series [6], this compound showed a pKa of 10.2.

With `COC(=O)c1ccc(O)cc1` [METHYLPARABEN], the “Log 1/I50” value in series [2] is on record as 2.7 1/M. The IC50 in series [3] is 2010 µM.

`CCCCCCCCCCCCCC(=O)O` [MYRISTIC ACID] had an inhibition at 200 µM in series [1] of 21%.

Turning to `O=[N+]([O-])c1ccccc1O` [NITROPHENOLATE], the “Log 1/I50” value in series [2] was 2.5 1/M. Further, in series [3], the IC50 turned out to be 3150 µM. Also, the logP in series [4] is 1.77. Moreover, in series [5], the logD was found to be 1.47. The same compound registered a pKa in series [6] of 7.2.

`CCCCCCCCC(=O)O` [NONANOATE]: the “Log 1/I50” value in series [2] is listed as 2.05 1/M. Besides, in series [3], the IC50 was determined as 8900 µM. This compound also gave a lipophilicity (logP) in series [4] of 3.42. In series [5], the logD is 1.12. Also, the pKa in series [6] came out at 4.9.

As to `CCCCCCCC(=O)O` [OCTANOIC ACID], the “Log 1/I50” value in series [2] was 1.27 1/M. Besides, in series [3], the IC50 amounted to 53500 µM. Besides, the lipophilicity (logP) in series [4] came to 2.92. This compound also yielded a logD in series [5] of 0.62.

Consider `CCCCCCCC/C=C\CCCCCCCC(=O)O` [OLEIC ACID], for which the inhibition at 200 µM in series [1] was 30.2%.

Consider `Cc1cc(O)cc(O)c1` [ORCINOL], for which the “Log 1/I50” value in series [2] is reported as 1.77 1/M. The IC50 in series [3] was found to be 16800 µM. Further, the pKa in series [6] amounted to 9.3.

For `Cc1ccccc1O` [ORTHOCRESOL], in series [2], the “Log 1/I50” value is 2.89 1/M. Besides, the IC50 in series [3] came to 1300 µM. In addition, the logP in series [4] worked out at 1.98. For the same compound, in series [5], the pH-dependent lipophilicity (logD) worked out at 1.98. This compound also showed a pKa in series [6] of 10.3.

As to `O=[N+]([O-])c1ccc(O)cc1` [P-NITROPHENOL], the “Log 1/I50” value in series [2] is on record as 2.17 1/M. In series [3], the IC50 amounted to 6830 µM. Further, the logD in series [5] is 1.61. The compound further came in with a pKa in series [6] of 7.1.

In series [1], `CCCCCCCCCCCCCCCC(=O)O` [PALMITIC ACID] registered an inhibition at 200 µM of 17.3%.

Take `Oc1ccc(Cl)cc1` [PARACHLOROPHENOL]: in series [2], the “Log 1/I50” value is reported as 3.1 1/M. In series [3], the IC50 amounted to 797 µM. The compound also registered a pKa in series [6] of 9.4.

Consider `Oc1c(Cl)c(Cl)c(Cl)c(Cl)c1Cl` [PENTACHLOROPHENOL], for which the “Log 1/I50” value in series [2] is recorded as 3.46 1/M. For the same compound, the IC50 in series [3] was 346 µM. In series [6], this compound yielded a pKa of 5.

As for `Oc1ccccc1` [PHENOL], the IC50 in series [3] is 1500 µM.

Regarding `Nc1ccccc1O` [QUESTIOMYCIN B], the “Log 1/I50” value in series [2] is given as 1.52 1/M. The IC50 in series [3] turned out to be 29900 µM. Moreover, the lipophilicity (logP) in series [4] was determined as 0.57. Also, the logD in series [5] is 0.57. Moreover, the pKa in series [6] worked out at 9.7.

For `Oc1cccc(O)c1` [RESORCINOL], the “Log 1/I50” value in series [2] is recorded as 2.42 1/M. The IC50 in series [3] turned out to be 3830 µM. Besides, in series [4], the logP worked out at 0.78. The compound also had a pH-dependent lipophilicity (logD) in series [5] of 0.78. Further, the pKa in series [6] worked out at 9.4.

In the case of `O=C(O)c1ccccc1O` [SALICYLIC ACID], the I50 entry in series [7] is “No inhibition”. The compound further had a logP in series [4] of 2.24.

`CCCCCCCCCCCCCCCCCC(=O)O` [STEARIC ACID] had an inhibition at 200 µM in series [1] of 14.2%.

For the compound `Cc1ccc(C(C)C)c(O)c1` [THYMOL], in series [2], the “Log 1/I50” value is recorded as 3.31 1/M. Further, the IC50 in series [3] was found to be 494 µM. The compound further had a pKa in series [6] of 10.7.

Regarding `Oc1cc(Cl)c(Cl)cc1Cl` [TRICLOFENOL], in series [2], the “Log 1/I50” value is 3.89 1/M. In series [3], the IC50 stood at 128 µM. Besides, the lipophilicity (logP) in series [4] was 3.72. In addition, the logD in series [5] worked out at 3.31.

For the compound `CCCCCCCCCCCCC(=O)O` [TRIDECANOATE], in series [2], the “Log 1/I50” value is 3.12 1/M. In series [3], the IC50 turned out to be 750 µM. Also, the logP in series [4] was 5.42. Besides, in series [5], the pH-dependent lipophilicity (logD) turned out to be 3.12. Also, the pKa in series [6] stood at 4.9.

`CCCCCCCCCCC(=O)O` [UNDECANOATE]: the “Log 1/I50” value in series [2] was 2.35 1/M. The IC50 in series [3] was found to be 4470 µM. Further, the logP in series [4] was found to be 4.42. This compound had a logD in series [5] of 2.12. In addition, the pKa in series [6] was found to be 4.9.

As for `Cc1ccc(O)cc1` [p-CRESOL], in series [2], the “Log 1/I50” value is recorded as 2.44 1/M. For the same compound, the IC50 in series [3] was found to be 3640 µM. Further, the logD in series [5] was 1.94.
